Reference: PubChem BioAssay AID623956 (The Scripps Research Institute Molecular Screening Center, 2012)
Active and inactive are the calls of the source.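 How the source made its calls: active means at least 4-fold drop in recombinant frequency versus the solvent-only control; inactive means the rest.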

Test system: E. coli recBCD-deleted + H. pylori AddAB/RecA, Hfr recombinant frequency
Experiment: Hfr recombinant frequency reduction – colony formation, p(addAB), p(recA), 20 µM, counter-screen for AddAB inhibitor project, late-stage follow-up (AID 623956)
Conditions: at 20 µM; stronger effect = higher value
Summary of the method: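 Material – recBCD-deleted E. coli recipient carrying H. pylori addAB and recA plasmids · Repeats – duplicate experiments · Buffer or medium – LB broth · Incubation – compound exposure 1.5 h total, including 30 min mating · Technique – colony counts on selective and non-selective plates · Also added – HfrH donor strain V1306, mixed with recipients at 1:10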

SMILES	fold reduction
CCn1cc(C(=O)O)c(=O)c2cnc(N3CCN(C(=S)Nc4ccccc4C(F)(F)F)CC3)nc21	5
Cc1ccc2nc(/C(C#N)=C\c3ccc([N+](=O)[O-])o3)[nH]c2c1	1 (inactive)
O=C(Nc1ncccn1)c1ccc([N+](=O)[O-])o1	0.9 (inactive)
NC(=O)c1ccsc1NC(=O)COC(=O)c1ccc([N+](=O)[O-])o1	1.1 (inactive)
O=C(Nc1cccc(NC(=O)c2ccccc2Cl)c1)c1ccc([N+](=O)[O-])o1	0.8 (inactive)
C=CCn1c(Sc2ncc([N+](=O)[O-])s2)n[nH]c1=O	1.1 (inactive)
Cc1cccnc1NC(=O)c1ccc([N+](=O)[O-])o1	0.8 (inactive)
CC(=O)Nc1ccc2nc(NC(=O)c3ccc([N+](=O)[O-])o3)sc2c1	1.1 (inactive)
O=C(OCC(=O)c1cccs1)c1ccc([N+](=O)[O-])o1	0.9 (inactive)
O=C(NCc1cccnc1)c1ccc([N+](=O)[O-])o1	0.8 (inactive)
O=C(Nc1ccc(N2CCOCC2)cc1)c1ccc([N+](=O)[O-])o1	0.8 (inactive)
